Only some compounds are listed: those with a hit (about 4.7% of all), similar ones and a draw of the others.
MrgX1 antagonist – antagonists of human MrgX1 receptor. Q96LB2. MRGX1-HEK293 calcium flux, Fluo-4, BAM8-22 antagonism; hits give low values. B-score at 10 µM. actives 1.3% (n = 310,000);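 active means calcium-response B-score plate-corrected more than 3 library SD below zero, starting fluorescence within 5 deviations, no agonist response on first addition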;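 further: peak minus trough fluorescence over baseline after final BAM8-22 challenge near maximal dose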
Target sequence (Q96LB2 whole entry, looked up): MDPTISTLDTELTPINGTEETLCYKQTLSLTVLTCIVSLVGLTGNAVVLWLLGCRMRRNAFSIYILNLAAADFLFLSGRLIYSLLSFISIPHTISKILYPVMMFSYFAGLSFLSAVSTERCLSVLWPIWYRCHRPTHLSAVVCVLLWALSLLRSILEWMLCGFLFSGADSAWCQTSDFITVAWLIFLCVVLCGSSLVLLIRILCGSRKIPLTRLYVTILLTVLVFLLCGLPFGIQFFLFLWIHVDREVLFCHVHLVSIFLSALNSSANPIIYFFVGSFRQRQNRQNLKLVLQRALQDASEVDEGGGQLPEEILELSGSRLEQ
RGS4 inh – inhibitors of human RGS4; P49798; HEK293 M3R/RGS4 inducible, Fluo-4 calcium flux; hits give high values; triggered by carbachol at its EC20; B-score at 10 µM; actives 0.45% (n = 310,000);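 active means B-score, a plate-corrected calcium signal, over three deviations above library mean, with baseline fluorescence within five deviations of library mean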;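 further: RGS4 expression induced by doxycycline in cells with stable M3 receptor; B-score is computed from the integrated fluorescence ratio over baseline after carbachol; higher B-score means a larger calcium signal and so more RGS4 inhibition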
Target sequence (P49798 whole entry, looked up): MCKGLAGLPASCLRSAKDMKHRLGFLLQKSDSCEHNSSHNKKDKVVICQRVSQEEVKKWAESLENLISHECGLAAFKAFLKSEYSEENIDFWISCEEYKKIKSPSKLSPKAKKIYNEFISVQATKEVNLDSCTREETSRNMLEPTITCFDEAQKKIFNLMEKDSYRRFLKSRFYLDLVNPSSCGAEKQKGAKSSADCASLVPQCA
MrgX1 allo act – human MrgX1 positive allosteric modulation, primary screen. Q96LB2. MrgX1-HEK293, Fluo-4 calcium flux, FDSS; hits give high values. B-score at 10 µM. actives 0.63% (n = 310,000);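 active means plate-corrected calcium response at least 3 library SD above typical, normal starting fluorescence, not activating the receptor alone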;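 further: compound read alongside a low EC10 to EC30 dose of BAM8-22 agonist; peak minus trough fluorescence over baseline measured at the second addition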
RGS4 pot – RGS4 potentiation or activation. B-score at 10 µM. AID 463111. actives 0.92% (n = 310,000). HEK293 M3R/inducible RGS4, carbachol calcium flux Fluo4; hits give low values;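 active means B-score of the integrated calcium signal more than 4 SD below the library mean, with starting fluorescence not abnormally high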;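 further: negative B-score means reduced calcium response which marks RGS4 activation or potentiation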
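Material: M3R-expressing HEK293 line, RGS4 induced by doxycycline | Schedule: Overnight RGS4 induction, 30 min dye load 37 °C, 20 min compound RT | Measured by: Fluo4 fluorescence kinetic imaging of calcium | Read-out: Integrated calcium ratio converted to B score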
KCC2 mod – modulates chloride dependent transport by human KCC2; Q9H2X9; KCC2 cells, thallium flux FluoZin-2 fluorescence; B-score of Tl+ flux slope (higher = more flux/activation; lower = inhibition) at 10 µM; actives 2.2% (n = 190,000); AID 1456;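 active means thallium flux slope and its plate-corrected score both differing from the plate sample mean at a set confidence after two filtering rounds, in either direction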;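 further: slope of fluorescence scaled to starting intensity during 10 to 20 s after thallium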
MrgX1 agonist – activates human MrgX1 receptor signaling. Q96LB2. MrgX1-HEK293 cells, Fluo-4 calcium fluorescence, agonist mode; hits give high values. B-score at 10 µM. actives 0.44% (n = 310,000);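 active means calcium response B-score plate-corrected fluorescence ratio at least 3 library SD, with starting fluorescence B-score inside 5 SD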
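Test system: HEK293 cells stably expressing human MrgX1 receptor; Input: fifteen thousand cells per well; Dosing: compound delivered in addition one of three; Schedule: overnight seeding, then 1 h dark dye loading; Technique: Fluo-4 NW calcium fluorescence; Measure: B-scored fluorescence response ratio; Controls: positive and negative controls per plate.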
MrgX1 ag reconf – human MrgX1 agonism, re-confirmation screen. shares compounds with MrgX1 agonist. MrgX1-HEK293, Fluo-4 calcium fluorescence, FDSS. activation, % at 10 µM. actives 78% (n = 600). AID 602412;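 active means calcium signal rise, corrected for plate position, at least 3 library SD high, with starting brightness within 5 such deviations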
HEK293 Ca flux – activity in parental HEK293 cells lacking MrgX1; fluorescence ratio F(max-min)/F0 at 10 µM; actives 2% (n = 4,000); shares compounds with MrgX1 antagonist; AID 624111; Fluo-4 calcium fluorescence, FDSS;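 active means duplicate-averaged calcium fluorescence ratio at least three times the standard deviation of buffer wells, a nonspecific response in parental cells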
HEK293 Ca counter – activity in parental HEK293 cells without MrgX1. shares compounds with MrgX1 antagonist. parental HEK293 calcium flux, Fluo-4 fluorescence ratio; hits give high values. fluorescence ratio F(max-min)/F0 at 10 µM. actives 0.4% (n = 4,000). AID 624114;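 active means calcium fluorescence ratio, averaged over duplicates, at least 3 SD of the buffer-well ratio, meaning a nonspecific response in receptor-free cells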;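 further: untransfected parental HEK293 lacking MrgX1 used as counterscreen for MrgX1 allosteric activators; fluorescence change taken during the second addition on a kinetic imager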
HEK293 Ca cntr2 – MrgX1 activator counter-screen hit in parental HEK293 cells | shares compounds with MrgX1 antagonist | Fluo-4 calcium fluorescence (FDSS); hits give high values | fluorescence ratio F(max-min)/F0 at 10 µM | actives 8.7% (n = 4,000) | AID 624115;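 active means calcium fluorescence ratio at least three times the spread of buffer wells, meaning a non-specific response in parental cells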
The depositor's hits bear a star; i = inactive; · = no result shown.

SMILES | MrgX1 antagonist | RGS4 inh | MrgX1 allo act | RGS4 pot | KCC2 mod | MrgX1 agonist | MrgX1 ag reconf | HEK293 Ca flux | HEK293 Ca counter | HEK293 Ca cntr2
CCOc1ccc(NC2=NCC(=O)N2CCc2ccccc2)cc1 | i | i | i | i | -1.2 | 27* | 122%* | i | i | i
Cc1c2ccccc2nc2c(F)c(NCCO)c(F)c(F)c12 | i | i | i | i | i | 30* | i | 0.12* | i | i
Cc1ccc(-n2ncc3c(NCc4ccc5c(c4)OCO5)ncnc32)c(C)c1 | i | i | i | i | -1.2 | 32* | 224%* | i | i | 48*
Nc1cn(C2OC(CO)C(O)C2O)c(=O)[nH]c1=O (centres undefined) | i | i | i | i | · | i | · | · | · | ·
COc1ccc(C2C=C(c3ccccc3)Nc3nnnn32)cc1 (centres undefined) | i | i | i | i | · | 33* | i | i | i | i
C=CCSC(=S)NC1CCS(=O)(=O)C1 (centres undefined) | i | i | i | i | -0.082 | 31* | i | i | i | i
COc1ccc(NC(=O)CC2C(=O)N(c3ccc(Cl)cc3)C(=S)N2NC(=O)c2cccc(F)c2)cc1 (centres undefined) | i | i | i | i | 0.34 | i | · | · | · | ·
Cc1ccccc1OCC(=O)NC(=S)Nc1ccc(N2CCCC2)cc1 | i | i | i | i | -0.13 | i | · | · | · | ·
COc1cc(C2NC(C(=O)O)Cc3c2[nH]c2ccccc32)cc(OC)c1OC (centres undefined) | i | i | i | i | · | i | · | · | · | ·
Cc1ccc(Cn2cc(/C=C/C(=O)O)c(-c3ccccc3)n2)cc1 | i | i | i | i | -2.9 | i | · | · | · | ·
Cc1cc(N2CCCC2)nc(-c2ccccc2O)n1 | i | i | i | i | 0.34 | i | · | · | · | ·
CSCCC(NC(=O)c1ccco1)C(=O)OC(C)C(=O)NC(=O)NC1CCCCC1 (centres undefined) | i | i | i | i | 0.014 | 92* | 397%* | i | i | 86*
N#CC1=C(SCc2ccccc2)NC(=O)CC1c1ccco1 (centres undefined) | i | i | i | i | -0.0074 | 41* | 180%* | i | i | i
COc1ccc(C(=O)NCc2ccc3c(c2)OCO3)c(OC)c1 | i | i | i | i | · | i | · | · | · | ·
CNC(=O)c1c[nH]c2ccc(S(=O)(=O)Nc3cccc(SC)c3)cc2c1=O | i | i | i | i | · | i | · | · | · | ·
CCN(CC)CCCNC(=O)c1oc2ccc(S(=O)(=O)N3CC(C)CC(C)C3)cc2c1C (centres undefined) | i | i | i | i | · | i | · | · | · | ·
Cc1nonc1NC(=O)CSc1nc(C23CC4CC(CC(C4)C2)C3)nc2ccccc12 | i | i | i | i | 0.64 | i | · | · | · | ·
CCc1ccc(CNc2ccc3c(c2)ncn3CC)cc1 | i | i | i | i | · | 30* | 166%* | i | i | i
Cc1cc(C)n(-c2nc(C)nc(NCc3ccccc3)n2)n1 | i | i | i | i | · | 34* | 130%* | i | i | i
O=C(COC(=O)c1nc(Cl)ccc1Cl)Nc1ccc2c(c1)OCO2 | i | i | i | i | 0.04 | 28* | i | i | i | i

Screens: PubChem, several laboratories
